Experimental data published in PubChem BioAssay AID504413 (Broad Institute, 2011).
Results filed as inconclusive are left out. The source made the active and inactive calls.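 The calls were made as follows: active = in every test run, the fitted curve rises past 10% of the positive control effect within the tested doses; inconclusive = runs disagree, or a flat fit at moderate level, or poor fit; inactive = all runs inactive, including signal going the wrong way.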

Test system: MEF A1-2A-BIM cells, caspase-3/7 Glo luminescence
Assay: caspase-3/7 activation in A1-dependent MEFs, dose response, A1 inhibitor project, cell-based, A1-2A-BIM MEF, luminescence, dry powder (AID 504413)
Conditions: not given
Method in brief: (§1)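 Test system: mouse embryonic fibroblasts co-expressing A1-2A-BIM, primed for A1 dependence; medium: RPMI-1640, 10% FBS; timing: 37 °C compound 3 h, room-temperature reagent 1 h; signal: Caspase-3/7 luminescence from DEVD-luciferin substrate reagent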
Compound `COCCn1c(=O)c([N+](=O)[O-])c(Cl)c2ccccc21` has an AC10 of 1.9 µM.
`Cc1ccc(S(=O)(=O)c2c([N+](=O)[O-])c(=O)n(C)c3ccccc23)cc1` showed an AC10 of 7.02 µM.
`Cn1c(=O)c([N+](=O)[O-])c(Cl)c2ccccc21` showed an AC10 of 2.6 µM.
With `Cc1ccc(Sc2c([N+](=O)[O-])c(=O)n(C)c3ccccc23)cc1` the AC10 was 7.28 µM.
For `Cn1c(=O)c([N+](=O)[O-])c(Sc2ccccn2)c2ccccc21`, the AC10 was 3.78 µM.

Test system: not listed separately
Assay: as above
Conditions: MEF A1-2A-BIM cells, caspase-3/7 Glo luminescence; stronger effect = higher value
Method in brief: as §1
For `COc1c([N+](=O)[O-])c(=O)n(C)c2ccccc12`, the max activity was -4.02% (inactive).
For `CCn1c(=O)c(Sc2ccc(C)cc2)c(Sc2ccc(C)cc2)c2ccccc21`, the max activity was 3.42% (inactive).
For `COCCn1c(=O)c(Sc2ccc(C)cc2)c(Sc2ccc(C)cc2)c2ccccc21`, the max activity was 4.03% (inactive).
With `COc1nc2ccccc2c(Sc2ccc(C)cc2)c1[N+](=O)[O-]` the max activity was -2.09% (inactive).
In the case of `COc1ccc(CCNc2nc(N3CCCC3)nc(N3CCCC3)n2)cc1OC`, the max activity is reported as 4.48% (inactive).
In the case of `O=C(COc1ccc(Cl)cc1Cl)NNc1nc(N2CCOCC2)nc(N2CCOCC2)n1`, the max activity is reported as -3.81% (inactive).
In the case of `Cn1c(=O)c(Sc2ccccn2)c(Sc2ccccn2)c2ccccc21`, the max activity is reported as -0.138% (inactive).
In the case of `Cc1ccc(Sc2c(Sc3ccc(C)cc3)c3ccccc3n(C)c2=O)cc1`, the max activity is reported as 0.915% (inactive).
For `O=c1[nH]c2ccccc2c(O)c1[N+](=O)[O-]`, the max activity was 0.403% (inactive).
In the case of `COc1ccc(N2CCN(c3nc(NCCc4ccc(OC)c(OC)c4)nc(N4CCOCC4)n3)CC2)cc1`, the max activity is reported as -3.19% (inactive).
With `COc1nc2ccccc2c(Cl)c1[N+](=O)[O-]` the max activity was -3.3% (inactive).
In the case of `Cc1ccc(Sc2c(Sc3ccc(C)cc3)c3ccccc3n(Cc3ccccc3)c2=O)cc1`, the max activity is reported as 6.71% (inactive).
For `COc1ccc(CCNc2nc(N3CCOCC3)nc(N3CCOCC3)n2)cc1OC`, the max activity was -1.95% (inactive).
For `C/C(=N\Nc1nc(N2CCCCC2)nc(N2CCCCC2)n1)c1ccc(F)cc1`, the max activity was 0.285% (inactive).
